Published values from different studies.
Each line is one published result; the experiments were not run side by side.
PPO3: PPO3 (Agaricus bisporus, UniProt C7FF04)
TAOK3: Serine/threonine-protein kinase TAO3 (TAOK3, Homo sapiens, UniProt Q9H2K8)
STK16: Serine/threonine-protein kinase 16 (STK16, Homo sapiens, UniProt O75716)

`CC(=O)ON=C1C=CC(=C(C#N)c2ccccc2)C=C1` has an activity vs control of 75% (Aurora kinase B (AURKB, Homo sapiens, UniProt Q96GD4); enzyme activity, inhibitor, ADP detection; 20 µM).
With `Cc1cc(O)c(-c2ccc([C@@H](C)CN(C)C)cc2)c2c1[nH]c(=O)c1sccc12` the inhibition was 13.1% (Interleukin-1 receptor-associated kinase-like 2 (IRAK2, Homo sapiens, UniProt O43187); cell-free assay, inhibitor; 0.1 µM, lysate).
`COc1ccc2oc(-c3ccc4nc(N)oc4c3)c/c(=N\c3ccccc3NC(=O)CCN)c2c1` gave a remaining binding of 114% (Serine/threonine-protein kinase WNK1 (WNK1, Homo sapiens, UniProt Q9H4A3); binding; 1 µM).
With `C1=C/COCc2cc(ccc2OCCN2CCCC2)Nc2nccc(n2)-c2cccc(c2)COC/1` the remaining binding was 95% (Cytoplasmic tyrosine-protein kinase BMX (BMX, Homo sapiens, UniProt P51813); binding; 0.1 µM).
For `Cc1ccc(CN2CCN(C(=O)/C=C/c3ccc(O)cc3O)CC2)cc1`, the kon was 298 M⁻¹ s⁻¹ (PPO3; binding, SPR).
With `Cc1cc(S(=O)(=O)N[C@H]2CC[C@H](CN3CCN(c4ccc(C5CCC(=O)NC5=O)cc4F)CC3)CC2)ccc1Nc1ncc(C(F)(F)F)c(N2CCC[C@](C)(O)C2)n1` (stereo partly shown) the remaining binding was 54% (TAOK3; binding, competition with immobilised ligand; 1 µM).
The inhibition of `Cc1cc(F)cc2c(CCC(=O)N[C@@H]3C(=O)NC[C@H]3O)c(-c3ccc(F)cc3)[nH]c12` is reported as 15% (Adenosine receptor A2a (ADORA2A, Homo sapiens, UniProt P29274); cell-free assay; 10 µM).
The remaining binding of `C[C@]1(O)CCCN(c2nc(Nc3ccc(S(=O)(=O)N[C@H]4CC[C@H](CN5CCN(c6ccc(C7CCC(=O)NC7=O)cc6F)CC5)CC4)cc3Cl)ncc2C(F)(F)F)C1` (stereo partly shown) is reported as 82% (TAOK3; binding, competition with immobilised ligand; 1 µM).
`NC/C(=C\F)COc1cccc(Cn2c(=S)[nH]c(=O)c3[nH]cnc32)c1` has an inhibition of < 50% (Sigma non-opioid intracellular receptor 1 (SIGMAR1, Homo sapiens, UniProt Q99720); ligand displacement, radioligand; 10 µM).
With `O=C(CCc1cccc(O)c1)N1CCN(Cc2ccc(F)cc2)CC1` the kon was 153 M⁻¹ s⁻¹ (PPO3; binding, SPR).
`C[C@]1(O)CCCN(c2nc(Nc3ccc(S(=O)(=O)N[C@H]4CC[C@H](CN5CCN(c6ccc(C7CCC(=O)NC7=O)cc6F)CC5)CC4)cc3F)ncc2C(F)(F)F)C1` (stereo partly shown) gave a remaining binding of 81% (STK16; binding, competition with immobilised ligand; 1 µM).
For `CCCCC(=O)Nc1ccc(-c2ccc3ncn(CCC)c(=O)c3c2)cn1`, the remaining binding was 99% (STK16; binding, competition with immobilised ligand; 0.5 µM).
`CCN1/C(=C/C(C)=O)Sc2ccc(F)cc21` has an inhibition of 0.75% (5-hydroxytryptamine receptor 2A (HTR2A, Homo sapiens, UniProt P28223); ligand displacement, radioligand; 10 µM).
